Calls of active or inactive are those of the source. The calls are words filed in the database; no cut-off is given here.
Legend:
[1] = Antivascular activity against human EAhy926 cells assessed as the minimum concentration required to elicit rounding up of cells after 2 hrs by microscopic analysis; type: functional, EA.hy 926
Summary of the method: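 EAhy 926 cells (HUVEC fused with A549) grown in DMEM with 10% FBS, 2 mM L-glutamine and antibiotics. Top concentration 100 µM, then two-fold serial dilutions. Wells photographed at 100× and 200×. Value = lowest concentration rounding up >15% of cells per field; 1% DMSO control.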

[2] = Inhibition of tubulin polymerization preincubated for 45 mins before GTP addition measured after 2 hrs by DAPI-based fluorescenct assay
Summary of the method: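 Tubulin (97% pure, 1 mg/ml final) in PME buffer (100 mM PIPES, MgSO₄, 2 mM EGTA) with 10 µM DAPI. Compounds from 30 µM in 3-fold decrements, triplicate wells, colchicine as full-inhibition control. 45 min preincubation at room temperature, then 1 mM GTP added and held 2 h at 37 °C. Fluorescence read at ex 360/em 450 nm. Percent inhibition taken relative to colchicine; IC50 = 50% inhibition.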

B16 = experiment: Cytotoxicity against mouse B16 cells assessed as cell viability after 48 hrs by MTT assay; type: functional, cell-based; settings: B16, 48 h
Summary of the method: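 Murine B16 melanoma cells in DMEM with 10% FBS, 2 mM L-glutamine and antibiotics, 37 °C, 5% CO₂. Incubated 48 h, then MTT read at 562 nm with background subtraction. IC50 from concentration-response curves.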

Colon 26 [3] = experiment: Antitumor activity against mouse Colon 26 cells allografted in BALB/cJRj mouse assessed as tumor growth delay time at 150 mg/kg, ip administered on days 3-7 and 10-14 post implantation relative to control; type: functional; settings: route intraperitoneal
Summary of the method: (§1)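 Female BALB/cJRj mice (about 18 g), 5 per group. Colon 26 tumor fragments (30-60 mg) implanted s.c. bilaterally in the axilla on day 0. Dosing i.p. on days 3-7 and 10-14 in saline with 5% DMSO and 5% polysorbate 80, 0.2 ml. Tumors measured daily by caliper, volume = length × width² × 0.5. %T/C = median treated/control, taken when control tumors reached 1500 mm³. T-C growth delay also recorded.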

Colon 26 [4] = experiment: Antitumor activity against mouse Colon 26 cells allografted in BALB/cJRj mouse assessed as reduction in tumor volume at 150 mg/kg, ip administered on days 3-7 and 10-14 post implantation relative to control; type: functional; design: scale not given: the % may be the effect or the level left; settings: route intraperitoneal; summary of the method: as §1
[5] = Toxicity in mouse ip dosed BALB/cJRj mouse allografted with mouse Colon 26 cells compound administered on days 3-7 and 10-14 post implantation relative to control; type: organism-based; settings: in vivo
Summary of the method: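 Female BALB/cJRj mice (~18 g) with bilateral subcutaneous axillary Colon 26 fragments (30-60 mg) implanted on day 0; 5 mice/group. Daily fresh doses in saline with 5% DMSO and 5% polysorbate 80, given ip on days 3-7 and 10-14; solvent-treated controls. Mice weighed daily and checked for clinical toxicity signs; tumours measured daily by caliper.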

Colon 26 [6] = experiment: Antitumor activity against mouse Colon 26 cells allografted in BALB/cJRj mouse assessed as tumor growth delay time at 100 mg/kg, ip administered on days 3-7 and 10-14 post implantation relative to control; type: functional; settings: route intraperitoneal; summary of the method: as §1
EA.hy 926 = experiment: Antivascular activity against human EAhy926 cells assessed as rounding up of cells at 1 uM after 2 hrs by microscopic analysis; type: functional, cell-based
Colon 26 [7] = experiment: Antitumor activity against mouse Colon 26 cells allografted in BALB/cJRj mouse assessed as reduction in tumor volume at 100 mg/kg, ip administered on days 3-7 and 10-14 post implantation relative to control; type: functional; design: scale not given: the % may be the effect or the level left; settings: route intraperitoneal; summary of the method: as §1

## COc1cc(/C=C(/Cc2cc(OC)c(OC)c(OC)c2)[N+](=O)[O-])cc(OC)c1OC
[1]
  Activity: 6.3 µM
[2]
  IC50: 22.4 µM
B16
  IC50: 3.3 µM

## COc1cc(/C=C(/Cc2c[nH]c3ccccc23)[N+](=O)[O-])cc(OC)c1OC
[1]
  Activity: 1.6 µM
[2]
  IC50: 5.2 µM
B16
  IC50: 5.5 µM

## COc1ccc(/C=C\c2cc(OC)c(OC)c(OC)c2)cc1O [COMBRETASTATIN A4]
[1]
  Activity: 0.006 µM
[2]
  IC50: 0.3 µM
B16
  IC50: 0.003 µM

## COc1cc(C/C(=C/c2ccc3c(c2)OCO3)[N+](=O)[O-])cc(OC)c1OC
[1]
  Activity: 0.4 µM
[2]
  IC50: 10.5 µM
B16
  IC50: 3 µM

## COc1ccc(-c2nn[nH]c2Cc2cc(OC)c(OC)c(OC)c2)cc1N
[1]
  Activity: 0.2 µM
[2]
  IC50: 1.8 µM
B16
  IC50: 14.8 µM

## COc1cc(-c2nn[nH]c2Cc2cc(OC)c(OC)c(OC)c2)ccc1O
[1]
  Activity: >100 µM
[2]
  IC50: > 30 µM
B16
  IC50: > 100 µM

## COc1ccc(-c2nn[nH]c2Cc2cc(OC)c(OC)c(OC)c2)cc1F
[1]
  Activity: 2.5 µM
[2]
  IC50: 12 µM
B16
  IC50: 31 µM

## COc1cc(/C=C(/Cc2cc(OC)c(OC)c(OC)c2)[N+](=O)[O-])ccc1O
[1]
  Activity: 6.3 µM
[2]
  IC50: > 30 µM
B16
  IC50: 2.6 µM

## COc1ccc(/C=C(/Cc2cc(OC)c(OC)c(OC)c2)[N+](=O)[O-])cc1O
Colon 26 [3]
  Time: 2 days
[1]
  Activity: 0.2 µM
[2]
  IC50: 0.9 µM
Colon 26 [4]
  Activity: 52%
B16
  IC50: 4 µM
[5]
  MTD: 150 mg/kg

## COc1ccc(/C=C(/Cc2cc(OC)c(OC)c(OC)c2)[N+](=O)[O-])cc1F
[1]
  Activity: 0.8 µM
[2]
  IC50: 1.6 µM
B16
  IC50: 2.9 µM

## COc1ccc(/C=C(/Cc2cc(OC)c(OC)c(OC)c2)[N+](=O)[O-])cc1[N+](=O)[O-]
[1]
  Activity: 3 µM
[2]
  IC50: 8.9 µM
B16
  IC50: 3.5 µM

## COc1cc(C/C(=C/c2ccc(Cl)c(Cl)c2)[N+](=O)[O-])cc(OC)c1OC
[1]
  Activity: 3.1 µM
[2]
  IC50: 15.5 µM
B16
  IC50: 4.6 µM

## COc1cc(-c2nn[nH]c2Cc2c[nH]c3ccccc23)cc(OC)c1OC
[1]
  Activity: 50 µM
[2]
  IC50: > 30 µM
B16
  IC50: 10.7 µM

## COc1ccc(C/C(=C/c2cc(OC)c(OC)c(OC)c2)[N+](=O)[O-])cc1O
[1]
  Activity: 0.6 µM
[2]
  IC50: 0.9 µM
B16
  IC50: 2.9 µM

## COc1cc(C/C(=C/c2ccc(Cl)cc2Cl)[N+](=O)[O-])cc(OC)c1OC
[1]
  Activity: 3.1 µM
[2]
  IC50: 21.9 µM
B16
  IC50: 2.6 µM

## COc1cc(/C=C(/Cc2cc(OC)c(OC)c(OC)c2)[N+](=O)[O-])cc(OC)c1O
[1]
  Activity: 12.5 µM
[2]
  IC50: 23.4 µM
B16
  IC50: 3.2 µM

## COc1cc(Cc2[nH]nnc2-c2ccc(Cl)cc2Cl)cc(OC)c1OC
[1]
  Activity: >100 µM
[2]
  IC50: > 30 µM
B16
  IC50: 41.7 µM

## COc1cc(Cc2[nH]nnc2-c2ccc3c(c2)OCO3)cc(OC)c1OC
[1]
  Activity: 25 µM
[2]
  IC50: > 30 µM
B16
  IC50: 38 µM

## COc1ccc(-c2nn[nH]c2Cc2cc(OC)c(OC)c(OC)c2)cc1O
[1]
  Activity: 0.13 µM
Colon 26 [6]
  Time: 2.7 days
EA.hy 926
  Activity: Active
[2]
  IC50: 1.2 µM
Colon 26 [7]
  Activity: 60%
B16
  IC50: 1.6 µM
[5]
  MTD: 100 mg/kg

## COc1ccc(Cc2[nH]nnc2-c2cc(OC)c(OC)c(OC)c2)cc1O
[1]
  Activity: 0.6 µM
[2]
  IC50: 1.7 µM
B16
  IC50: 22.9 µM

## COc1ccc(-c2nn[nH]c2Cc2cc(OC)c(OC)c(OC)c2)cc1[N+](=O)[O-]
[1]
  Activity: 25 µM
[2]
  IC50: > 30 µM
B16
  IC50: 50.1 µM
